# S100A4 inh HTS – blocks human S100A4 binding to myosin IIA peptide; inhibition, % at 10.7 µM; actives 0.14% (n = 360,000); AID 652163; S100A4/TAMRA-MyoIIA peptide fluorescence polarization; P26447;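 active = mean inhibition of at least 70% across replicates, with every replicate also reaching that level; inconclusive = mean inhibition reaches 70% but some replicates fall short; inactive = mean inhibition below 70%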
# Target sequence (P26447 whole entry, looked up): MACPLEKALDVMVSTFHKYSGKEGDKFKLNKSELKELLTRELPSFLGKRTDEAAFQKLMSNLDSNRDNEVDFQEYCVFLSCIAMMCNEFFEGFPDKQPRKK
#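 Compound dosing: one dose per compound; test system: human S100A4 monomer with TAMRA-labelled myosin IIA peptide; probe or stimulus: TAMRA-labelled myosin IIA heavy-chain peptide probe, 5 nM; medium: HEPES buffer with Ca2+, pH 7.2; schedule: 5 min incubation before reading; benchmarks: neutral control DMSO, positive control TFP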
# PfHsp90 set2 – inhibits growth of yeast expressing Plasmodium falciparum Hsp90. S. cerevisiae expressing PfHsp90, BacTiter-Glo ATP, 48 h; yeast lacking PDR1 and PDR3 efflux regulators. inhibition, % at 9.4 µM. actives 0.32% (n = 310,000);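 active = every replicate shows inhibition above about 80%, whatever the replicate mean, limit read from the data; inconclusive = mean inhibition reaches the set limit but some replicate falls short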;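 note: 0% = DMSO neutral controls and 100% = 20 µM radicicol positive controls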
# MLL AF4-AF9 inh – MLL-AF4/AF9 protein interaction inhibition; AlphaScreen, biotin-AF4 peptide binding to FLAG-AF9; inhibition, % at 10 µM; P42568; AID 651704; actives 0.47% (n = 350,000);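 active = every replicate reaching a set inhibition limit, whatever the replicate mean, cut at about 25% in these data; inconclusive = mean inhibition reaches that limit but some replicates miss it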;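 note: 0% = plate neutral control median and 100% = total signal loss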
# Target sequence (P42568 whole entry, looked up): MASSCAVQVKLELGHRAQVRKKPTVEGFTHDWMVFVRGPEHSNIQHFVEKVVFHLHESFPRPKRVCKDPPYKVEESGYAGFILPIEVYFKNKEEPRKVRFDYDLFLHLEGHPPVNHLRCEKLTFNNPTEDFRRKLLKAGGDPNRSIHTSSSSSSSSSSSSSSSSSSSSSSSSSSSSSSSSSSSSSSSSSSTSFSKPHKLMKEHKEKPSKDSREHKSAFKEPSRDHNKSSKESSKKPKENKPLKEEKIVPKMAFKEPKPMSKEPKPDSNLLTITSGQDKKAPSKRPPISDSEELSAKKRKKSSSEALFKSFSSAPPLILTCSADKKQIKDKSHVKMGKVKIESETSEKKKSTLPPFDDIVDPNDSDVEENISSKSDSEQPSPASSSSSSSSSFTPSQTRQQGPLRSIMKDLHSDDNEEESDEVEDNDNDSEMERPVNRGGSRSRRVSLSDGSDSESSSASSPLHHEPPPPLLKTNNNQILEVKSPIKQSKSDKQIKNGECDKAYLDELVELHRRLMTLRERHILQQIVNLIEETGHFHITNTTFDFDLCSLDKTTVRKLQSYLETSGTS
# Cneo AK release – Cryptococcus neoformans lysis via adenylate kinase release; C. neoformans lysis, adenylate kinase release luminescence, 4 h; normalised: neutral wells 0, clomiphene wells 100; lysis activity, % at 15 µM; actives 0.2% (n = 360,000); AID 651654;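 active = mean lysis activity across replicates of at least 80%, whatever share of replicates individually reach that level; inactive = mean lysis activity below 80%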
#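 Assay system: C. neoformans cells. Amount: yeast cell density of 5 × 10^6 cells/mL. Technique: AK luminescence. Buffer or medium: YPD. Times: static 4 h at 37 °C with compound, 1 h detection. Dosing: single-point compound dose. Read-out: lysis from increased AK signal.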
# DENV2 CPE rescue – inhibitors of DENV2 cytopathic effect. actives 1.7% (n = 350,000). CPE inhibition, % at 9.99 µM. DENV2-infected cells, cytopathic effect rescue, plate reader; in the data active = CPE inhibition above about 20%, passing the limit was not always enough; inconclusive = no clear call, values can overlap the other calls; tested in BHK-21 cells;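 note: 0% = median of neutral control wells and 100% = median of positive control wells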
# Ecoli rRNA inh – selective bacterial rRNA inhibition in E. coli. E. coli WT GFP vs humanized-ribosome RFP mutants, fluorescence, 24 h; stronger effect = lower value; DMSO median 0, no signal -100. GFP signal change (wild-type ribosome), % (concentration not given with the values). actives 1.6% (n = 350,000);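 active = significant combined selectivity score with lowered wild-type GFP, culture density cut under 30%, mutant RFP and density less affected; inactive = any of these conditions unmet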
# An asterisk follows results filed as active; ? = inconclusive; / = not tested or not shown. This is a sample that favours compounds with a hit; in the whole collection about 3.2% have one here.
SMILES,S100A4 inh HTS,PfHsp90 set2,MLL AF4-AF9 inh,Cneo AK release,DENV2 CPE rescue,Ecoli rRNA inh
CC(=O)c1cccc(NC(=O)COC(=O)c2n[nH]c3ccccc23)c1,0,-7,-1,/,6,-23*
COC(=O)C[C@H]1CC[C@H]2[C@@H](COc3ccc(NC(=O)c4cnccn4)cc3C(=O)N2C)O1,1,/,-2,67,144*,2
COc1cccc(-c2ccc3n(c2=O)C[C@H]2[C@H](CO)[C@@H](C(=O)NC4CCCC4)N[C@@H]32)c1,4,/,0,0,-1,-2
C[C@@H]1CN([C@H](C)CO)C(=O)c2cc(NS(C)(=O)=O)ccc2O[C@@H](C)CCCCO[C@@H]1CN(C)S(=O)(=O)c1ccc(F)cc1,-8,/,2,76,19,-5
Cc1ccc(C(=O)Nc2ccccc2C(=O)O)cc1S(=O)(=O)Nc1ccc(Br)cc1,-4,-31,-2,/,7,-36*
O=C(CCN1C(=O)/C(=C\c2cccs2)SC1=S)Nc1ccc(C(=O)O)cc1,-4,-1,4,0,-2,-11
O=C(C[C@@H]1C=C[C@@H](NC(=O)Nc2ccc(C(F)(F)F)cc2)[C@@H](CO)O1)NCCN1CCCC1,17,/,1,0,-7,-2
CO[C@H]1CN(C)C(=O)c2cc(NS(C)(=O)=O)ccc2OC[C@H](C)N(CC2CC2)C[C@@H]1C,-1,/,-1,5,10,3
CCOc1cc(/C=C\[N+](=O)[O-])ccc1OCC(=O)Nc1ccccc1C,/,110*,/,-1,/,/
CN1CCCN=C1/C=C/c1cccs1,0,9,-1,2,74*,13
O=C(OCC(=O)N1CCN(C(=O)c2ccco2)CC1)c1cc(-c2cccc(Br)c2)nc2ccccc12,/,100*,/,6,/,/
CCOc1ccc(CN2CCN(CCCc3ccccc3)CC2CCO)cc1 (configuration not stated),-2,5,5,0,22*,1
CCCC#Cc1cnc2c(c1)C(=O)N([C@H](C)CO)C[C@@H](C)[C@H](CN(C)C(=O)CCN1CCCCC1)O2,/,/,-4,/,/,3
CCCc1ccc(Oc2c(-c3ccc(O)c(C)c3O)n[nH]c2C)cc1,/,7,/,0,/,/
CC(C)C#Cc1cnc2c(c1)C(=O)N([C@H](C)CO)C[C@H](C)[C@H](CN(C)C(=O)Nc1ccc(F)cc1)O2,78*,/,3,9,7,2
C[C@@H]1CN([C@@H](C)CO)C(=O)CCCn2cc(nn2)CO[C@@H]1CN(C)Cc1ccc2c(c1)OCO2,0,/,1,114*,-3,-2
CCCC(=O)Nc1ccc2c(c1)C(=O)N(C)C[C@H](OC)[C@@H](C)CN(C)[C@H](C)CO2,7,/,-1,16,2,3
Oc1cc(-c2cccnc2)cc2cccnc12,0,-34,26*,1,-4,-18
COC(=O)c1cc2oc3ccccc3c2n1Cc1ccccn1,-1,21,/,5,/,-44*
CCCNC(=O)Nc1ccc2c(c1)OC[C@H](C)N(CCC)C[C@@H](C)[C@H](OC)CN(C)C2=O,-1,/,-4,1,1,-1
COc1ccc(C[C@@H]2CCc3cnnn3COCCNC2=O)cc1,/,/,/,/,/,3
O=C(Nc1ccccc1Br)C1CCN(S(=O)(=O)c2cccs2)CC1,6,-21,-3,-4,5,-16*
COc1ccccc1-c1cc2nc(NCCc3ccc(S(N)(=O)=O)cc3)ccn2n1,0,/,2,-2,-3,-18
Cc1ccc(S(=O)(=O)N(C)C[C@H]2Oc3c(cccc3N(C)C)C(=O)N([C@@H](C)CO)C[C@H]2C)cc1,0,/,7,90*,-16,-5
Cc1ccc(-n2c(=O)cc(N3CC(C)OC(C)C3)[nH]c2=O)cc1 (configuration not stated),-6,-33,44*,-1,11,6
SMILES,S100A4 inh HTS,PfHsp90 set2,MLL AF4-AF9 inh,Cneo AK release,DENV2 CPE rescue,Ecoli rRNA inh
c1ccc(CNCCC(Cc2ccccc2)c2ccco2)cc1 (configuration not stated),-13,11,6,2,-1,/
C[C@@H]1CCCCO[C@H](CN(C)C(=O)Nc2ccc(F)cc2)[C@H](C)CN([C@H](C)CO)C(=O)c2cc(NC(=O)c3ccccc3)ccc2O1,7,/,2,8,1,1
Cc1noc(C)c1NC(=O)Nc1cccc2c1O[C@H](CN(C)S(=O)(=O)c1cccs1)[C@H](C)CN([C@H](C)CO)C2=O,25,/,-2,-1,1,3
C[C@H]1CN([C@@H](C)CO)S(=O)(=O)c2ccc(C#Cc3ccccc3)cc2O[C@@H]1CN(C)C(=O)c1ccccn1,7,/,5,/,8,-32
Clc1ccc(Nc2ncnc3ccc(Br)cc23)cc1,/,10,/,-22,/,/
C[C@@H]1CN([C@@H](C)CO)C(=O)c2cc(NS(C)(=O)=O)ccc2O[C@@H]1CN(C)C(=O)Nc1cccc2ccccc12,0,/,-1,1,-6,2
O=C(C[C@@H]1CC[C@H]2[C@@H](COC[C@H](O)CN2S(=O)(=O)c2ccc(F)cc2)O1)N[C@@H]1CCN(Cc2ccccc2)C1,-4,/,3,2,6,-4
C[C@H](CO)N1C[C@H](C)[C@@H](CN(C)C(=O)Nc2ccc(F)cc2)Oc2c(NS(=O)(=O)c3ccccc3)cccc2C1=O,0,/,2,102*,-6,2
C[C@@H]1CCCCO[C@H](CN(C)S(=O)(=O)c2ccc(F)cc2)[C@@H](C)CN([C@@H](C)CO)C(=O)c2cc(NS(C)(=O)=O)ccc2O1,21,/,-1,-1,29*,-3

# Source: PubChem
